# In the library only some 2.1% were active in any assay of this set; here they are far more common.
# m5-HT2A agonist = mouse HTR2A agonism via beta-arrestin recruitment; P35363; CHO-K1 mHTR2A beta-arrestin complementation, luminescence; percent of 30 µM serotonin response; activation, % at 7.6 µM; hit rate 0.66% among 360,000;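 active = activation above a run cutoff, the mean activation of all tested compounds plus 3 SD, cut at about 14% in these data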
# APJ antagonist = blocks the human apelin receptor APJ; P35414; CHO-K1 APJ beta-arrestin complementation, luminescence; inhibition, % at 20 µM; hit rate 0.32% among 330,000;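 active = inhibition above about 40% at 20 µM, limit read from the data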;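 also: cells challenged with 10 nM apelin-13 agonist together with compound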
# CCR6 antag = antagonists of human CCR6 receptor; P51684; CHO-K1 CCR6 PathHunter beta-arrestin, luminescence, CCL20-stimulated; inhibition, % at 20 µM; hit rate 0.49% among 340,000;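 active = compounds whose inhibition of the agonist-driven luminescence signal at 20 µM reaches about 50%, limit read from the data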;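 also: cells stimulated with CCL20 at 14 nM final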
# APJ ag = agonists of human APJ apelin receptor; CHO-K1 APJ PathHunter beta-arrestin, luminescence; 0% DMSO wells, 100% apelin; hit rate 0.11% among 330,000; AID 2520; activation, % at 20 µM;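 active = activation more than six SD over the plate average, tested at 20 µM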
#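 Assay system – PathHunter CHO-K1 APJ (AGTRL-1) beta-arrestin reporter cells · Compound – one dose, 20 µM compound, 1% DMSO · Timing – compound 90 min 25 °C, reagent 1 h · Measured by – luminescence from split beta-galactosidase complementation, Galacton Star/Emerald II substrate · Measure – beta-arrestin recruitment to APJ as agonist activity, luminescent signal · Benchmarks – DMSO vs Apelin-13 10 nM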
# EBI2 block = blocks human EBI2 receptor beta-arrestin signaling | hit rate 0.81% among 360,000 | EBI2 beta-arrestin recruitment, luminescence, 7a,25-OHC stimulated | inhibition, % at 5 µM; in the data active = inhibition above about 38%;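 also: enzyme fragment complementation signal reports receptor beta-arrestin coupling in cells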
# Target sequence (P32249 whole entry, looked up, the tested form may be a part): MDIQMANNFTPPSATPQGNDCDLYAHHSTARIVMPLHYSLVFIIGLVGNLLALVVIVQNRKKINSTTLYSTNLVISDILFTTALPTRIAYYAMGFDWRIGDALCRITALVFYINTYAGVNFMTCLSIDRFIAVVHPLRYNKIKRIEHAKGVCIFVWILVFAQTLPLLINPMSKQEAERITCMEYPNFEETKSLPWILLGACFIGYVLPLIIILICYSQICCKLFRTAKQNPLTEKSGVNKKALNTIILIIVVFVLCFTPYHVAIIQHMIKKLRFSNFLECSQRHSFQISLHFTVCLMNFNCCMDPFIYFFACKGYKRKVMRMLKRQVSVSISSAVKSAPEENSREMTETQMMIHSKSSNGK
# CXCR6 inh = blocks human CXCR6 beta-arrestin recruitment. O00574. CHO-K1 PathHunter CXCR6 beta-arrestin, luminescence. inhibition, % at 20 µM. hit rate 0.36% among 360,000. AID 602244; in the data active = inhibition above about 34%, passing the limit was not always enough;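 also: antagonist mode with CXCL16 agonist at 10 nM final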
# OPRM1 ag = counter-screen for mouse HTR2A agonists: human mu opioid receptor agonists; activation, % at 9.3 µM; hit rate 5.3% among 2,300; AID 624380; U2OS OPRM1 beta-arrestin PathHunter, luminescence; DMSO 0%, DAMGO 9.3 µM 100%; shares compounds with m5-HT2A agonist;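 active = mean activation above the mean of DMSO-only wells plus 3 SD, cut at about 0.5% in these data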
# m5-HT2A ag conf = confirmation of mouse HTR2A serotonin receptor agonists | AID 624381 | shares compounds with m5-HT2A agonist | CHO-K1 PathHunter beta-arrestin recruitment, luminescence; DMSO 0%, 30 µM serotonin 100% | hit rate 19% among 2,300 | activation, % at 7.6 µM;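 active = mean activation across triplicates above the hit threshold derived in the original primary screen, cut at about 15% in these data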
# Numbers stand for hits; 0 = inactive; - = no result given.
SMILES,m5-HT2A agonist,APJ antagonist,CCR6 antag,APJ ag,EBI2 block,CXCR6 inh,OPRM1 ag,m5-HT2A ag conf
CC1CCN(S(=O)(=O)c2ccc(C(=O)N3CCCC3C(=O)O)cc2)CC1 (stereo not drawn),0,0,0,0,0,0,-,-
COc1ccc(C(=O)CCNc2ccc(F)cc2)cc1,0,0,0,0,0,0,-,-
O=C(N/N=C(\c1ccccc1)c1cccnc1)c1ccc(O)cc1,0,0,0,0,0,0,-,-
Cc1cccc(C)c1NC(=O)N1CCN(c2nc3ccccc3s2)CC1,39.1,0,0,0,0,0,0,0
COc1cccc2c1Oc1ncccc1N(C(=O)CCC(=O)NCc1ccccc1Cl)C2,17.3,0,0,0,0,0,0,0
CCOc1cc(/C=N/O)ccc1OCc1ccc([N+](=O)[O-])cc1,0,0,0,0,0,0,-,-
Oc1ccccc1/C=N/NC(=S)NC1CC2C=CC1C2 (stereo not drawn),0,0,0,0,0,0,-,-
CC(C)(C)Nc1nc2nonc2nc1NC(C)(C)C,36,0,0,0,0,0,0,20
COc1ccc(NC(=O)C2CC(=O)N(c3ccccc3C)C2)c(OC)c1 (stereo not drawn),15,0,0,0,0,0,0,0
CCN1C(=O)[C@@H]2[C@@H]3CN(S(=O)(=O)c4ccc(C)cc4)[C@@H](c4ccccc4F)[C@@H]3C(=O)C[C@@H]2C1=O,15,-,-,-,0,0,0,0
COc1cccc(-c2n[nH]nc2C2=CC(=O)C[C@H](c3ccc(F)cc3)C2)c1,22,-,-,-,0,0,0,0
CN1CCN(c2ccc(Cl)cc2NC(=O)c2ccc(=O)n(C)n2)CC1,18.4,0,0,0,0,0,0,0
OC(COCc1ccc(Cl)cc1)CN1CCN(c2ccccn2)CC1 (stereo not drawn),18,0,0,0,0,0,0,99
COc1ccc(CC(=O)N(C)CC(=O)Nc2ccc(F)cc2)cc1S(=O)(=O)N1CCOCC1,0,0,0,0,0,0,-,-
O=C(NCc1cccs1)C1CCCN1C(=O)Nc1cccc(F)c1 (stereo not drawn),17,0,0,0,0,0,0,0
C[C@H](CO)N1C[C@H](C)[C@H](CN(C)Cc2cncnc2)Oc2cc(Br)ccc2S1(=O)=O,18,-,-,-,0,0,0,0
CC(C)N1CC(C(=O)Nc2ccc(S(=O)(=O)N3CCCCC3)cc2)CC1=O (stereo not drawn),0,0,0,0,0,0,-,-
Cn1cc(C(C[N+](=O)[O-])c2ccccc2)c2ccccc21 (stereo not drawn),0,0,0,0,0,0,-,-
O=C(Nc1nnc(C2CC2)s1)c1cccc(S(=O)(=O)N2CC(c3ccccc3)CC2=O)c1 (stereo not drawn),17,0,0,0,0,0,0,0
O=C(NCc1ccccc1)C1CCC(CNc2c(N3CCCCC3)c(=O)c2=O)CC1 (stereo not drawn),0,0,0,0,0,0,-,-
CCOC(=O)C1=CC[C@@H](c2ccccc2C(F)(F)F)N(S(=O)(=O)c2ccc(C)cc2)[C@H]1c1ccc(C#N)cc1,17.5,-,-,-,0,0,0,0
Cc1c(C(=O)Nc2ccc(S(=O)(=O)N3CCOCC3)cc2)cccc1[N+](=O)[O-],19,0,0,0,0,0,0,0
Nc1ccc(C(=O)N/N=C\C=C\c2ccc([N+](=O)[O-])cc2)cc1,17,0,0,0,0,0,0,0
CCOC(=O)c1ccc(NC(=O)CNC(=O)c2ccccc2)cc1,0,0,0,0,0,0,-,-
O=C(c1cccc([N+](=O)[O-])c1)N1CCN(Cc2ccc3c(c2)OCO3)CC1,0,0,0,0,0,0,-,-
SMILES,m5-HT2A agonist,APJ antagonist,CCR6 antag,APJ ag,EBI2 block,CXCR6 inh,OPRM1 ag,m5-HT2A ag conf
CCc1cccc(C)c1NC(=O)CN(C)C1=NS(=O)(=O)c2ccccc21,0,0,0,0,0,0,-,-
NC(=O)C1(NC(=O)[C@@H]2CC3(CC(c4cccc(NC(=O)[C@@H]5CCC(=O)N5)c4)=NO3)CN2C(=O)Cc2ccc(C(F)(F)F)cc2)CC1 (stereo partly drawn),20,0,0,0,0,0,0,0
Cc1c(NC(=O)C(C)Sc2nc(N)cc(=O)[nH]2)c(=O)n(-c2ccccc2)n1C (stereo not drawn),0,0,0,0,0,0,-,-
COc1ccc(-c2csc(NC(=O)c3ccccc3NS(=O)(=O)c3ccc(F)c(F)c3)n2)cc1,18,0,0,0,0,0,0,24
O=[N+]([O-])c1cccnc1N1CCN(Cc2ccc3c(c2)OCO3)CC1,29.2,0,0,0,0,0,0,68.2
Cc1cc(C)c(C)c(Cn2c(CO)nc3ccccc32)c1C,15,0,0,0,0,0,0,0
C[C@@H]1c2ccccc2N2C[C@H](Cc3ccc(C(=O)c4ccccc4)cc3)C[C@@H]12,16,-,-,-,0,0,0,0
CNC[C@H](O)c1ccc(O)c(O)c1,50,0,0,0,0,0,0,165
CC(=O)Nc1ccc(S(=O)(=O)N2CCN(C(=O)Cc3ccccc3)CC2)cc1,17,0,0,0,0,0,0,0
CC(C)C(NC(=O)/C(=C\c1ccco1)NC(=O)c1ccco1)C(=O)O (stereo not drawn),19.1,0,0,0,0,0,0,0
CC(C)=CCCC(C)c1cc(C(=O)NCCc2ccc(O)cc2)c(N)s1 (stereo not drawn),0,-,-,-,0,-,-,-
Cc1ccc(Cn2cccc2C2=NC(C)CO2)cc1 (stereo not drawn),14,0,0,0,0,0,0,0
CN([C@@H](Cc1ccc(OS(=O)(=O)c2cccc3cnccc23)cc1)C(=O)N1CCN(c2ccccc2)CC1)S(=O)(=O)c1cccc2cnccc12,15,0,0,0,0,0,0,0
CC(C)Cn1c(SCC(=O)NCCCN2CCCC2=O)nc2ccccc21,15.9,0,0,0,0,0,0,0
COc1ccccc1N1CCN(Cc2cc(=O)c(OCC(=O)NC3CCCC3)co2)CC1,0,0,0,0,0,0,-,-
O=C(N/N=C/c1cccc2nccnc12)c1ccncc1,0,0,0,0,0,0,-,-
Cc1cc(S(=O)(=O)Nc2cccnc2)c(C)s1,21,0,0,0,0,0,0,0
O=C(O)CCCCCN1C(=O)/C(=C/c2cn(-c3ccccc3)nc2-c2cccs2)SC1=S,0,-,0,-,0,0,-,-
CCOCCn1c(SCC(=O)OCc2ccccc2)nc2c1c(=O)[nH]c(=O)n2C,17,0,0,0,0,0,0,0
O=C(COc1ccc(Br)cc1)OCC(=O)N1CCOCC1,0,0,0,0,0,0,-,-
COc1ccc(NC(=O)C2CCCN(C(=O)c3ccc(Cl)cc3)C2)cc1S(=O)(=O)N(C)C (stereo not drawn),0,0,0,0,0,0,-,-

# Screens deposited in PubChem by several laboratories.
